Values after ≈ are worked out from the molar mass of the structure shown.
Columns and labels:
Candida albicans [1] = assay: Ratio of MIC for Candida albicans isolate 108 harboring erg11 and erg5 double mutant to MIC for Candida albicans isolate14 expressing wild type erg11 and erg 5 enzyme; assay type: functional
Candida albicans [2] = assay: Antifungal activity against Candida albicans isolate 6 after 48 hrs by Etest; details: isolate 6, 48 h
Candida albicans [3] = assay: Antifungal activity against Candida albicans isolate 14 after 48 hrs by Etest; details: isolate 14, 48 h
Candida albicans [4] = assay: Antifungal activity against Candida albicans isolate 108 harboring erg11 and erg5 double mutant after 48 hrs by Etest; assay type: functional; details: isolate 108, 48 h
Candida albicans [5] = assay: Ratio of MIC for Candida albicans isolate 108 harboring erg11 and erg5 double mutant to MIC for Candida albicans isolate 177 expressing wild type erg11 and erg 5 enzyme; assay type: functional
Candida albicans [6] = assay: microbe, parasite or virus in culture; details: isolate 177, 48 h
Candida albicans [7] = assay: Ratio of MIC for Candida albicans isolate 108 harboring erg11 and erg5 double mutant to MIC for Candida albicans isolate 6 expressing wild type erg11 and erg 5 enzyme; assay type: functional
Candida albicans [8] = assay: Effect on sterol composition in Candida albicans isolate 14 expressing wild type erg11 and erg5 assessed as 14 -Methylergosta-8,24(28)-dien-3beta,6alpha-diol level after 2 hrs by gas chromatography; assay type: functional; set-up: concentration or dose not given beside the values
Candida albicans [9] = assay: Effect on sterol composition in Candida albicans isolate 108 harboring erg11 and erg5 double mutant eburicol level after 2 hrs by gas chromatography; assay type: functional; set-up: concentration or dose not given beside the values
Candida albicans [10] = assay: Effect on sterol composition in Candida albicans isolate 14 expressing wild type erg11 and erg5 assessed as lanosterol level after 2 hrs by gas chromatography; assay type: functional
Candida albicans [11] = assay: Effect on sterol composition in Candida albicans isolate 108 harboring erg11 and erg5 double mutant assessed as ergosta 5,7-dienol level after 2 hrs by gas chromatography; assay type: functional; set-up: concentration or dose not given beside the values
Candida albicans [12] = assay: Effect on sterol composition in Candida albicans isolate 108 harboring erg11 and erg5 double mutant assessed as obtusifoliol level after 2 hrs by gas chromatography; assay type: functional; set-up: concentration or dose not given beside the values
Candida albicans [13] = assay: Antifungal activity against Candida albicans isolate 177 after 48 hrs by broth microdilution method; assay type: functional; details: isolate 177, 48 h
Summary of the method: (§1)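 CLSI M27-A2 broth dilution in RPMI 1640 buffered with 0.165 M MOPS (pH 7), 37°C, for azoles (fluconazole, voriconazole, itraconazole, ketoconazole, clotrimazole). For amphotericin B, the MIC is the lowest concentration with complete growth inhibition.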

Candida albicans [14] = assay: Antifungal activity against Candida albicans isolate 6 after 48 hrs by broth microdilution method; assay type: functional; details: isolate 6, 48 h; summary of the method: as §1
Candida albicans [15] = assay: Effect on sterol composition in Candida albicans isolate 14 expressing wild type erg11 and erg5 assessed as ergosterol level after 2 hrs by gas chromatography; assay type: functional; set-up: concentration or dose not given beside the values
Candida albicans [16] = assay: Antifungal activity against Candida albicans isolate 108 harboring erg11 and erg5 double mutant after 48 hrs by broth microdilution method; assay type: functional; details: isolate 108, 48 h; summary of the method: as §1
Candida albicans [17] = assay: Effect on sterol composition in Candida albicans isolate 108 harboring erg11 and erg5 double mutant assessed as lanosterol level after 2 hrs by gas chromatography; assay type: functional; set-up: concentration or dose not given beside the values
Candida albicans [18] = assay: Effect on sterol composition in Candida albicans isolate 108 harboring erg11 and erg5 double mutant assessed as 14 -Methylergosta-8,24(28)-dien-3beta,6alpha-diol level after 2 hrs by gas chromatography; assay type: functional
Candida albicans [19] = assay: Antifungal activity against Candida albicans isolate 14 after 48 hrs by broth microdilution method; assay type: functional; details: isolate 14, 48 h; summary of the method: as §1
Candida albicans [20] = assay: Effect on sterol composition in Candida albicans isolate 14 expressing wild type erg11 and erg5 assessed as obtusifoliol level after 2 hrs by gas chromatography; assay type: functional; set-up: concentration or dose not given beside the values
Candida albicans [21] = assay: Antifungal activity against Candida albicans isolate 108 harboring erg11 and erg5 double mutant after 48 hrs by broth microdilution method in presence of 10 uM of efflux pump inhibitor FK506; assay type: functional; details: isolate 108, 48 h
Summary of the method: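 C. albicans clinical isolate grown in RPMI 1640 buffered with 0.165 M MOPS (pH 7). Azole MICs by CLSI M27-A2 broth microdilution, with doubling drug dilutions plus a fixed 10 μM FK506. Plates incubated 48 h at 37°C and read visually. MIC taken as the lowest azole concentration giving at least 80% growth inhibition versus control wells.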

Candida albicans [22] = assay: Effect on sterol composition in Candida albicans isolate 14 expressing wild type erg11 and erg5 assessed as eburicol level after 2 hrs by gas chromatography; assay type: functional
Candida albicans [23] = assay: Effect on sterol composition in Candida albicans isolate 108 harboring erg11 and erg5 double mutant assessed as zymosterol level after 2 hrs by gas chromatography; assay type: functional
Candida albicans [24] = assay: Effect on sterol composition in Candida albicans isolate 108 harboring erg11 and erg5 double mutant assessed as 4,14alpha-Dimethylcholesta-8,24-dienol level after 2 hrs by gas chromatography; assay type: functional
Candida albicans [25] = assay: Antifungal activity against Candida albicans isolate 6 after 48 hrs by broth microdilution method in presence of 10 uM of efflux pump inhibitor FK506; assay type: functional
Summary of the method: (§2)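 Doubling dilutions of azole with a fixed 10 μM FK506 in microtiter wells in MOPS-buffered RPMI 1640 (pH 7). Read visually after 48 h at 37°C. The MIC is the lowest azole concentration giving at least 80% growth inhibition versus control wells.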

Candida albicans [26] = assay: Antifungal activity against Candida albicans isolate 14 after 48 hrs by broth microdilution method in presence of 10 uM of efflux pump inhibitor FK506; assay type: functional; details: isolate 14, 48 h; summary of the method: as §2
Candida albicans [27] = assay: Effect on sterol composition in Candida albicans isolate 108 harboring erg11 and erg5 double mutant assessed as 14alpha-Methylfecosterol level after 2 hrs by gas chromatography; assay type: functional
Candida albicans [28] = assay: Antifungal activity against Candida albicans isolate 177 after 48 hrs by broth microdilution method in presence of 10 uM of efflux pump inhibitor FK506; assay type: functional; details: isolate 177, 48 h; summary of the method: as §2
Candida albicans [29] = assay: Effect on sterol composition in Candida albicans isolate 108 harboring erg11 and erg5 double mutant assessed as 4,4-Dimethylcholesta-8,14,24-trienol level after 2 hrs by gas chromatography; assay type: functional

Structure (SMILES) | Activity (Candida albicans [8]) [%] | Activity (Candida albicans [9]) [%] | Activity (Candida albicans [10]) [%] | Activity (Candida albicans [11]) [%] | Activity (Candida albicans [12]) [%] | MIC (Candida albicans [13]) [µg/mL] | MIC (Candida albicans [14]) [µg/mL] | Activity (Candida albicans [15]) [%] | MIC (Candida albicans [16]) [µg/mL] | Activity (Candida albicans [17]) [%] | Activity (Candida albicans [18]) [%] | MIC (Candida albicans [19]) [µg/mL] | Activity (Candida albicans [20]) [%] | MIC (Candida albicans [21]) [µg/mL] | Activity (Candida albicans [24]) [%] | MIC (Candida albicans [26]) [µg/mL] | Activity (Candida albicans [27]) [%] | MIC (Candida albicans [28]) [µg/mL] | also measured
C[C@@H]1[C@H](O)[C@@H](C)/C=C/C=C/C=C/C=C/C=C/C=C/C=C/[C@H](O[C@@H]2O[C@H](C)[C@@H](O)[C@H](N)[C@@H]2O)C[C@@H]2O[C@](O)(C[C@@H](O)C[C@@H](O)[C@H](O)CC[C@@H](O)C[C@@H](O)CC(=O)O[C@H]1C)C[C@H](O)[C@H]2C(=O)O [AMPHOTERICIN B] | – | – | – | – | – | – | – | – | – | – | – | – | – | – | – | – | – | – | Ratio (Candida albicans [1]): 8; MIC (Candida albicans [2]): 0.25 µg/mL (≈ 0.271 µM); MIC (Candida albicans [3]): 0.25 µg/mL (≈ 0.271 µM); MIC (Candida albicans [4]): 4 µg/mL (≈ 4.33 µM); Ratio (Candida albicans [5]): 8; MIC (Candida albicans [6]): 0.25 µg/mL (≈ 0.271 µM); Ratio (Candida albicans [7]): 8
Clc1ccccc1C(c1ccccc1)(c1ccccc1)n1ccnc1 [CLOTRIMAZOLE] | 35 | 8.2 | 35 | 42.6 | 16.4 | 1 (≈ 2.9 µM) | 1 (≈ 2.9 µM) | 30 | 2 (≈ 5.8 µM) | 16.4 | 32.8 | 0.0625 (≈ 0.181 µM) | 35 | – | – | – | – | – | –
OC(Cn1cncn1)(Cn1cncn1)c1ccc(F)cc1F [FLUCONAZOLE] | 25.4 | 0.9 | 25 | 57.1 | 25.7 | 256 (≈ 836 µM) | 256 (≈ 836 µM) | 45.5 | 64 (≈ 209 µM) | 25.7 | – | 1 (≈ 3.27 µM) | 25 | 16 | 5.5 | 1 | 9.4 | 0.5 | Activity (Candida albicans [22]): 4.1%; Activity (Candida albicans [23]): 1.4%; Activity (Candida albicans [25]): 1 µg/mL
CCC(C)n1ncn(-c2ccc(N3CCN(c4ccc(OCC5COC(Cn6cncn6)(c6ccc(Cl)cc6Cl)O5)cc4)CC3)cc2)c1=O (stereo unspecified) [ITRACONAZOLE] | 38 | 8.3 | 29 | 25 | 16.7 | 16 (≈ 22.7 µM) | 16 (≈ 22.7 µM) | 33 | 2 (≈ 2.83 µM) | 16.7 | 50 | 0.0625 (≈ 0.0886 µM) | 29 | – | – | – | – | – | –
CC(=O)N1CCN(c2ccc(OCC3COC(Cn4ccnc4)(c4ccc(Cl)cc4Cl)O3)cc2)CC1 (stereo unspecified) [KETOCONAZOLE] | 37.2 | 10.2 | 26.4 | 24.4 | 20.3 | 16 (≈ 30.1 µM) | 16 (≈ 30.1 µM) | 36.4 | 1 (≈ 1.88 µM) | 20.3 | 45.1 | 0.0625 (≈ 0.118 µM) | 26.4 | – | – | – | – | – | –
C[C@@H](c1ncncc1F)[C@](O)(Cn1cncn1)c1ccc(F)cc1F [VORICONAZOLE] | 28.6 | 9.4 | 24.1 | 27.4 | 29.5 | 16 (≈ 45.8 µM) | 16 (≈ 45.8 µM) | 47.3 | 8 (≈ 22.9 µM) | 29.5 | 10.4 | 0.0625 (≈ 0.179 µM) | 24.1 | 4 | 7.2 | < 0.0625 | 12.7 | < 0.0625 | MIC (Candida albicans [25]; Candida albicans, isolate 6, 48 h): < 0.0625 µg/mL; Activity (Candida albicans [29]): 3.4%
